{"source": "ChEMBL document CHEMBL1154279", "about": "“Cytotoxic compounds from the stems of Cinnamomum tenuifolium” (J Nat Prod, 2009)", "key": {"[1]": {"tested_on": "DU-145", "assay": "Cytotoxicity against human DU145 cells after 72 hrs by XTT assay", "type": "functional, cell-based", "conditions": "DU-145, 24 h, in the assay text read “after 24 hrs” for “after 72 hrs”"}, "[2]": {"tested_on": "LNCaP", "assay": "Cytotoxicity against human LNCAP cells after 72 hrs by XTT assay", "type": "functional, cell-based", "conditions": "24 h, in the assay text read “after 24 hrs” for “after 72 hrs”", "outline": "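Prostate cancer cells in RPMI-1640 with 10% FBS, 37 °C, 5% CO2, grown to 70–80% confluence and treated at 0.1–100 µM for 24, 48 and 72 h. XTT labeling for 4 h at 37 °C, absorbance 450 nm (reference 650 nm) against control wells. IC50 derived from the mean of eight wells; taxol and cisplatin served as positive controls.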"}}}
{"smiles": "COc1ccc2c(c1)CC=C(CO)c1cc3c(cc1-2)OCO3", "note": "[TENUIFOLIN]", "values": [{"measurement": "IC50", "setting": "[1]", "result": "> 500", "unit": "µM"}, {"measurement": "IC50", "setting": "[2]", "result": 223, "unit": "µM"}]}
